MLLE-PAM2 inh: inhibitors of microRNA-mediated deadenylation, human PABP1 MLLE binding; GST-MLLE / FITC-PAM2 fluorescence polarization; AID 588489; actives 0.36% (n = 360,000); inhibition, % at 20 µM; in the data active means inhibition above about 35%, passing the limit was not always enough;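 further: plate controls were DMSO wells with GST-MLLE for no effect and wells lacking GST-MLLE protein for full effect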
Target sequence (P11940 whole entry, looked up): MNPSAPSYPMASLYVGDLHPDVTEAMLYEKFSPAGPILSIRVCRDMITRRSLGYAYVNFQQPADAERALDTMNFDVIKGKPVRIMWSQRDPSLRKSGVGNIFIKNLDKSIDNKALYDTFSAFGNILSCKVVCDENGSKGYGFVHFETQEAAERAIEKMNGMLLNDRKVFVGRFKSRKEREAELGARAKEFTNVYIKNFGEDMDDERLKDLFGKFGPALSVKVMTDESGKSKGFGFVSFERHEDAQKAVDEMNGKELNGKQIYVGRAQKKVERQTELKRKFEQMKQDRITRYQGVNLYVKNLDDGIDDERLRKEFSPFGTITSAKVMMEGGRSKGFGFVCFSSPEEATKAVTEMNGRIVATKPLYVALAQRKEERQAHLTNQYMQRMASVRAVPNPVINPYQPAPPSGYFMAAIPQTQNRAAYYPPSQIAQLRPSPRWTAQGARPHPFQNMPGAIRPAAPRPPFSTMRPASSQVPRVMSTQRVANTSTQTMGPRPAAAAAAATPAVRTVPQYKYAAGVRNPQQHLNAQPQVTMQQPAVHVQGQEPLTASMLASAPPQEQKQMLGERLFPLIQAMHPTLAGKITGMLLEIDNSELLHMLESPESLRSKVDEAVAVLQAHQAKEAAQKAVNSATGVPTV
SKN-1 inh: blocks SKN-1 activity in C. elegans; inhibition, % at 21.8 µM; C. elegans VP596 Pgst-4::GFP/RFP ratio, acrylamide-induced, 24 h; actives 0.49% (n = 360,000); AID 624304;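 active means interference check ratio from 0.5 to 1.5 plus GFP to RFP signal ratio inhibition reaching or exceeding a fixed threshold, cut at about 30% in these data, passing the limit was not always enough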
eIF4H FP inh: inhibitors of RNA binding by human eIF4H | AID 2012 | Q15056 | eIF4H fluorescence polarization binding assay | inhibition, % at 35 µM | actives 0.94% (n = 290,000);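 further: calls also rest on retests at 20 µM and on dose response follow-up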
PABP FP inh: blocks human PABP binding to poly(A) RNA | inhibition, % at 35 µM | actives 1% (n = 290,000) | fluorescence polarization | P11940;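 further: calls also rest on retests at 20 µM and on dose response follow-up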
MT1-MMP act inh: MT1-MMP (human) activation inhibition; AID 651647; GFP/RFP ratio change, % at 20 µM; actives 0.061% (n = 360,000); HT1080 RFP-PRO-GFP cells, GFP/RFP ratio fluorescence, overnight; percent of plate control window, DMSO zero; P50281;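 active means GFP/RFP ratio change of at least 30% with cell ATP level not reduced by more than half and red fluorescence within 50% of control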
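Compound: 20 µM single dose, 1% DMSO / System: HT1080 RFP-PRO-GFP cells / Controls: DMSO and RFP-L50D-GFP cell wells / Read-out basis: GFP/RFP fluorescence ratio / Schedule: overnight compound exposure at 37 °C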
Starred values were filed as active, the others as inactive; i = inactive; ? = inconclusive; nt = no result shown; + = active, no number. In the library only some 1.7% were active in any assay of this set; here they are far more common. Unless noted, how the calls were made is not given here.

SMILES	MLLE-PAM2 inh	SKN-1 inh	eIF4H FP inh	PABP FP inh	MT1-MMP act inh
CC(c1ccccc1)N1C(=O)c2cccnc2C1=O (stereo not given)	4.5	38.6*	-0.4	-6.2	2.7
CCOC(=O)COn1c(=O)c(-c2cc3ccccc3o2)[n+]([O-])c2ccccc21	20.2	3.0	63.7	42.4*	-62.4
CCN(CC)C(=O)COC(=O)c1cc(-c2ccco2)nc2ccccc12	18.8	-2.9	82.0*	64.1*	-16.0
Cc1ccc(CSC2=Nc3ccccc3C3=NC(CC(=O)NCc4ccco4)C(=O)N23)cc1 (stereo not given)	-7.6	14.3	51.4*	29.1*	-3.4
COCCN1C=C2C(=O)C(C)(OC(=O)c3cccs3)C(=O)C=C2C=C1CCCC(=O)OC (stereo not given)	21.0	-5.5	64.2	27.4	-0.4
COc1cc(-c2nc3ccccn3c2/N=C/c2cc(OC)c(O)cc2Cl)ccc1O	7.0	-1.6	67.7	0.3	3.9
COc1ccc(NC(=S)Nc2ccc(F)cc2)cc1	6.7	13.4	-6.9	2.7	4.2
CC1CCN(C(=S)NC(=O)c2cccc([N+](=O)[O-])c2)CC1	24.7	0.7	-10.3	-11.5	4.0
CCOc1ccc(CCNC(=O)Nc2cccc(OC)c2)cc1OCC	-1.2	1.9	-3.3	5.4	1.1
O=C(Nc1ccc(Br)cc1Cl)c1cnccn1	-11.9	61.4*	-4.9	11.3	-4.7
CN1CCCc2cc(C=O)ccc21	-7.8	-1.2	-3.5	9.7	-0.3
OCc1c(Cl)nc2ccccn12	-12.8	13.0	-7.4	60.3*	-0.8
O=C(Cn1cnc2c(nnn2-c2ccccc2)c1=O)N1CCOCC1	-4.9	3.7	+	69.6*	-1.7
CCN(CC)c1ccc(/C=C2/C(=O)c3ccc(C(=O)O)cc3C2=O)cc1	i	52.0*	?	-11.2	-30.2
Cc1sc(N/N=C/c2cccnc2)nc1-c1ccc(Cl)cc1	11.4	35.3*	0.1	6.8	-1.8
CCc1cc(=O)oc2cc(C)c(CN3CCCC3)c(O)c12	-18.7	9.1	76.8*	67.4*	-0.3
COc1cc(-c2ccc3oc(-c4ccsc4)cc3c2)cc(OC)c1OC	-0.7	16.4	nt	nt	-2.3
O=C(COC(=O)c1cc(S(=O)(=O)N2CCCCC2)ccc1N1CCOCC1)NCCc1ccc(F)cc1	-5.2	-2.9	-4.1	5.2	5.5
CC(=O)Nc1cc(-c2nn(C)c(=O)c3ccccc23)ccc1N1CCOCC1	-7.3	7.9	?	+	3.9
Cc1cccc(NC(=O)CN2C(=O)N/C(=C/c3ccc(C)o3)C2=O)c1	-8.5	7.1	14.6	-11.9	-17.0
CCCCn1c(=O)c(CCC(=O)OCC(=O)NC(=O)NCCC(C)C)nc2ccccc21	17.8	1.0	+	57.5	0.3
CCOc1ccc(S(=O)(=O)NCCC(=O)NCC2(N3CCCCC3)CCCCC2)cc1	-7.1	8.3	94.0*	51.1*	-3.4
CC(C)c1ccc(O)c(NC(=S)NC(=O)CCc2ccccc2)c1	42.6*	-4.1	11.7	-0.7	2.1
CC(Oc1ccc(Cl)cc1Cl)C(=O)Nc1cccc(O)c1 (stereo not given)	4.4	-5.7	-9.4	1.7	-7.3
COc1cccc(NC(=O)Cn2nnc(C(=O)NCCc3ccccc3)c2N)c1	-6.2	0.5	-10.8	-2.5	-0.6
SMILES	MLLE-PAM2 inh	SKN-1 inh	eIF4H FP inh	PABP FP inh	MT1-MMP act inh
Cc1ccc(C)c(N2N=C(C(=O)NCCN3C(=O)S/C(=C\c4cccnc4)C3=O)CCC2=O)c1	2.7	0.2	nt	nt	-5.7
COc1ccccc1C(=O)NCC(=O)N/N=C/c1cc(Br)ccc1OC(=O)/C=C\c1ccco1	-10.2	4.7	85.5	-10.9	0.5
O=C(Nc1cccc2ccccc12)N1CC=CCC1	-7.5	3.6	81.4*	94.8*	-11.1
CC(=O)Nc1ccc(NC(=O)c2ccccc2Br)cc1	0.1	3.2	nt	nt	1.3
CC(=O)N1CCN(c2ccc(NC(=O)c3ccc(Cl)c([N+](=O)[O-])c3)cc2)CC1	0.6	4.9	-14.4	-8.9	-1.1
CSc1nc(N)c2c(n1)N(C)C=NS2(=O)=O	3.5	-7.4	nt	nt	-1.7
O=C(NC(=S)NNC(=O)c1ccccc1O)c1ccc([N+](=O)[O-])cc1	40.5*	3.5	3.3	-12.5	4.6
O=C(Nc1cc(Cl)c(Cl)cc1Cl)c1cccnc1	6.6	2.2	8.0	7.5	0.7
Cc1ccccc1NC(=O)CSc1ccsc1[N+](=O)[O-]	7.0	1.7	?	32.5*	-8.4
COCCCNC(=O)c1ccc2c3c(onc13)-c1ccccc1C2=O	192.8	62.1*	?	?	24.4
COc1ccc2c(c1OC)C(=O)OC2Nc1nc(-c2ccc(-c3ccccc3)cc2)cs1 (stereo not given)	23.3	64.7*	-1.5	-1.5	-10.9
CCCSc1nc(C)c(-c2csc(C(C#N)=C3CCCC3)n2)cc1C#N	-26.8	0.3	59.0*	8.1*	-14.2
O=S(c1cc(Cl)cc(Cl)c1O)c1cc(Cl)cc(Cl)c1O	nt	-6.8	nt	nt	6.4
C#CCOCCOCCOCCNc1nc(N2CCN(C(=O)[C@H]([C@@H](C)CC)n3cc([C@@H](N)CC(C)C)nn3)CC2)nc(N2CCN(C(=O)[C@H](CCCCN)n3cc([C@@H](N)CC(C)C)nn3)CC2)n1	nt	nt	55.4*	49.4*	nt
CC(C)(C)NC(=O)C1c2ccccc2OCC(=O)N1CC(F)(F)F (stereo not given)	nt	-2.9	nt	nt	-0.7
COC(=O)c1ccc(N2C(c3cc(OC)cc(OC)c3)=Cc3ccc(-c4ccc(C(N)=O)cc4)cc3C2CC(=O)C2CC2)cc1 (stereo not given)	nt	3.8	nt	nt	-8.3
Cc1ccc(C)n1-c1nc(=S)[nH][nH]1	45.2*	0.4	22.1	3.1	15.7
COc1ccc(NC(=O)Nc2ccc(OCc3ccccc3)cc2)cn1	66.3*	11.9	?	?	-17.5
NCCCC[C@@H](C(=O)N1CCNCC1)n1cc(CN)nn1	-6.0	4.1	nt	nt	0.9
COc1ccc(OC)c(S(=O)(=O)Nc2ccc(-c3ccc4nncn4n3)cc2)c1	38.9	-0.6	nt	nt	-5.9
CC(C)c1ccc(C2NC(=S)NC3=C2C(=O)CCC3)cc1 (stereo not given)	-125.6	16.4	+	50.4	-9.0
O=C(COC(=O)c1cccs1)NCc1ccco1	-9.8	3.6	27.7	34.7	0.1
C[C@H](CO)N1C[C@H](C)[C@@H](CN(C)S(=O)(=O)c2cccs2)Oc2c(NS(=O)(=O)c3cn(C)cn3)cccc2C1=O	-0.8	12.7	nt	nt	0.6
CCN=c1scc(-c2ccc(F)cc2)n1/N=C/c1ccccn1	23.8	44.7*	-6.7	1.1	1.0
Clc1ccc(N/N=C/c2cccnc2)cc1	6.4	8.0	7.4	-2.4	-0.2
O=C(O)c1ccc(NC(=O)c2cn(-c3ccccc3)nc2-c2cccc(Cl)c2)cc1	-9.9	0.1	48.3	13.3	1.7
CCOC(=O)CC(=O)CSc1nc(-c2cccnc2)cc(C)c1C#N	5.9	17.2	?	?	-1.2
N#C/C(=C/c1ccc(N2CCCCC2)o1)c1cccc(F)c1	-104.6	24.1	87.4*	85.5*	-63.6

Compound activity deposited in PubChem BioAssay by Sanford-Burnham Center for Chemical Genomics.
